The logD is the decadic logarithm of the distribution of all forms, ionised or not, between an organic phase and buffer at a given pH. A higher logD goes with a more lipophilic compound. As usually defined, the IC50 is the concentration that inhibits the measured activity by half. The term pKa denotes the pH at which an ionisable group is half protonated. Low readings indicate a stronger acid or weaker base, high ones a weaker acid or stronger base.

Series [1] in a line: Cytotoxicity against human THLE2 cells assessed as reduction in cell viability after 72 hrs by ATP Vialight assay. It is filed as toxicity, cell-based, THLE-2. The note with it: read-out: LC50. The method, boiled down: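 Immortalized human liver THLE-2 cells in BEGM with 0.7 μg/mL phosphoethanolamine, 0.5 ng/mL EGF, antibiotics and 10% FBS, seeded at 10,000 cells/well and left 24 h at 37 °C. Compounds were added at final 0–100 μM in 1% DMSO for 72 h. Cellular ATP was read by luminescence after 45 min lysis.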

A short description of series [2]: Cytotoxicity against mouse primary glial cells assessed as reduction in cell viability after 72 hrs by luminescence based ATPlite assay. It is filed as toxicity. To be noted: read-out: LC50. The gist of the method: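 Primary neuron/glia cultures from embryonic mouse brain were grown 5 days at 37 °C (5% CO2) to allow neuron formation. Compounds were then added at final 0–100 μM in 1% DMSO for 72 h. Cellular ATP was read by luminescence after 10 min with reagent at room temperature.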
(In ATP-based viability assays light output follows the ATP content of the culture.)

Series [3] can be described thus: Passive membrane permeability of the compound at 50 uM after 18 hrs by PAMPA. The class given is ADME. To be noted: read-out: Peff. The method, boiled down:
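PAMPA: 50 μM donor solution in PBS/EtOH 70:30 over PVDF membrane precoated with PBL/dodecane (20 mg/mL); PBS/EtOH acceptor; 18 h at 20 °C without shaking; duplicates; donor and acceptor concentrations by UV absorbance corrected against vehicle.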

The nature of series [4]: Lipophilicity, log D of the compound at pH 7.4. It is filed as physicochemical. To be noted: buffer.
The nature of series [5]: Selectivity ratio of pLC50 for mouse primary glial cells to pLC50 for human THLE2 cells. To be noted: mouse primary glial cells versus THLE2 cells. It is filed as ADME, cell-based.
Series [6] concerns the target cGMP-specific 3',5'-cyclic phosphodiesterase (Homo sapiens, UniProt O76074). In words: Inhibition of full length recombinant human N-terminal GST-tagged PDE5A1 expressed in baculovirus infected Sf9 cells using cGMP as substrate after 30 mins by HTRF assay.
Another series deals with Histone deacetylase 1 (Homo sapiens, UniProt Q13547). Put plainly: Inhibition of full length recombinant human C-terminal His/Flag-tagged HDAC1 expressed in baculovirus infected Sf9 cells using fluorogenic HDAC substrate after 30 mins by fluorescence analysis. The method, boiled down:
(§1)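 Full-length human recombinant HDAC1 (0.4 μg/mL final), HDAC2 (1.5 μg/mL), HDAC3/NCOR2 (0.1 μg/mL) or HDAC6 (3.6 μg/mL) with 10 μM fluorogenic acetyl-lysine substrate and 0.1 mg/mL BSA, 1% DMSO, 30 min at 37 °C; lysine developer 20 min at room temperature; fluorescence ex 355/em 460 nm. Vehicle = positive control, no enzyme = negative; IC50 from curve fit.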

In the next series the target is Histone deacetylase 2 (Homo sapiens, UniProt Q92769). In words: Inhibition of full length recombinant human C-terminal His-tagged HDAC2 expressed in baculovirus infected Sf9 cells using fluorogenic HDAC substrate after 30 mins by fluorescence analysis. The method, boiled down: as §1
The target of series [7] is Histone deacetylase 3/Nuclear receptor corepressor 2 (HDAC3/NCoR2) (Homo sapiens, UniProt O15379). Put plainly: Inhibition of full length recombinant human C-terminal His-tagged HDAC3/N-terminal GST-tagged NCOR2 (395 to 489 residues) expressed in baculovirus infected Sf9 cells using fluorogenic HDAC substrate after 30 mins by fluorescence analysis.
The target of series [8] is T1, Protein deacetylase HDAC6 (Homo sapiens, UniProt Q9UBN7).
T1 sequence (Q9UBN7 whole entry): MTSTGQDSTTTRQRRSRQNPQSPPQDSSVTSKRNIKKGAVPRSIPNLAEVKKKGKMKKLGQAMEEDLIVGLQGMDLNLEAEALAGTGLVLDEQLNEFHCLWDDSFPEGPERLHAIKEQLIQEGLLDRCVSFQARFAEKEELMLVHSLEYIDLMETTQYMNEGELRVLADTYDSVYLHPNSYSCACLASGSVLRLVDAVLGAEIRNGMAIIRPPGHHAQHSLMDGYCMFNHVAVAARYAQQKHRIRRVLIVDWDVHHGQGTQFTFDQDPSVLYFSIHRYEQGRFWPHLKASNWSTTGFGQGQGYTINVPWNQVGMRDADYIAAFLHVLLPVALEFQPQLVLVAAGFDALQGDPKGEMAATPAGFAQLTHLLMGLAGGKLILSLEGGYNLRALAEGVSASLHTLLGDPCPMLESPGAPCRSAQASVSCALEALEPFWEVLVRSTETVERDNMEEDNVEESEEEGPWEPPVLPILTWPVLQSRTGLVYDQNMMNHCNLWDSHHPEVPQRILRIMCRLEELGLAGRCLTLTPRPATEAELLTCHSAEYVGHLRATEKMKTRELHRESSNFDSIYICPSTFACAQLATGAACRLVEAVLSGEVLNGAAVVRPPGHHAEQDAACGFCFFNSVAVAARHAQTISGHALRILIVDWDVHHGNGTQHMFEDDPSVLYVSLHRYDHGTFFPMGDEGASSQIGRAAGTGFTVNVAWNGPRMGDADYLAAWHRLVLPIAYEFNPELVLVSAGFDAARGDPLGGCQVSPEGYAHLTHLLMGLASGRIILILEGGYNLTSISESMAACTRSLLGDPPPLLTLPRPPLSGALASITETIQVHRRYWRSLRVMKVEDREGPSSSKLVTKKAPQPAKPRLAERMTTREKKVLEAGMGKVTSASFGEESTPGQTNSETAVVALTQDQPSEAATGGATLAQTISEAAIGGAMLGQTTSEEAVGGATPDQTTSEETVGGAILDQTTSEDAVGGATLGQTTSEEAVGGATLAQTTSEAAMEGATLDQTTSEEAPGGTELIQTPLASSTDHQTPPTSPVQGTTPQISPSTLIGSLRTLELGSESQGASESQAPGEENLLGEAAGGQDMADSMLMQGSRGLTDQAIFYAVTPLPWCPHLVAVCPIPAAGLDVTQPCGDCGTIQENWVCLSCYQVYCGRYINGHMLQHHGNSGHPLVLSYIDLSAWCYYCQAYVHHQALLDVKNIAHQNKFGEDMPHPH
Put plainly: Inhibition of full length recombinant human N-terminal GST tagged HDAC6 expressed in baculovirus infected Sf9 cells using fluorogenic HDAC substrate after 30 mins by fluorescence analysis. The method, boiled down: as §1

Series [9] can be described thus: Dissociation constant, pKa of the compound. It is filed as physicochemical.
The nature of series [10]: Selectivity ratio of pIC50 for full length recombinant human N-terminal GST tagged HDAC6 expressed in baculovirus infected Sf9 cells to pIC50 for full length recombinant human C-terminal His/Flag-tagged HDAC1 expressed in baculovirus infected Sf9 cells.
A short description of series [11]: Selectivity ratio of pIC50 for full length recombinant human C-terminal His/Flag-tagged HDAC1 expressed in baculovirus infected Sf9 cells to pIC50 for full length recombinant human N-terminal GST tagged HDAC6 expressed in baculovirus infected Sf9 cells.

Chain of Histone deacetylase 2 (Q92769 whole entry, the tested form may be a part): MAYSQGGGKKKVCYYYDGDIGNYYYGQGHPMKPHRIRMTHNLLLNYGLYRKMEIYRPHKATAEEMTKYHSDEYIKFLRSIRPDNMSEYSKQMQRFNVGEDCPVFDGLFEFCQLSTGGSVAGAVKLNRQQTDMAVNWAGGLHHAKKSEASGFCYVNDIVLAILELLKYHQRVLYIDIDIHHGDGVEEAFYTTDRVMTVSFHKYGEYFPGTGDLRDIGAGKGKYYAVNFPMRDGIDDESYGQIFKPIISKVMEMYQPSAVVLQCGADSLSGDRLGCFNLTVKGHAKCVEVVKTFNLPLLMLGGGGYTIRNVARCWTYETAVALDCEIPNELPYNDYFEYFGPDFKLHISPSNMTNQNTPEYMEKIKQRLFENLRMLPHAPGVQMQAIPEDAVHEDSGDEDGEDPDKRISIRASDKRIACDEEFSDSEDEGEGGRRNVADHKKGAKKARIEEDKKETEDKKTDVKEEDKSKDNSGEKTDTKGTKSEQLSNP
Chain of Histone deacetylase 1 (Q13547 whole entry): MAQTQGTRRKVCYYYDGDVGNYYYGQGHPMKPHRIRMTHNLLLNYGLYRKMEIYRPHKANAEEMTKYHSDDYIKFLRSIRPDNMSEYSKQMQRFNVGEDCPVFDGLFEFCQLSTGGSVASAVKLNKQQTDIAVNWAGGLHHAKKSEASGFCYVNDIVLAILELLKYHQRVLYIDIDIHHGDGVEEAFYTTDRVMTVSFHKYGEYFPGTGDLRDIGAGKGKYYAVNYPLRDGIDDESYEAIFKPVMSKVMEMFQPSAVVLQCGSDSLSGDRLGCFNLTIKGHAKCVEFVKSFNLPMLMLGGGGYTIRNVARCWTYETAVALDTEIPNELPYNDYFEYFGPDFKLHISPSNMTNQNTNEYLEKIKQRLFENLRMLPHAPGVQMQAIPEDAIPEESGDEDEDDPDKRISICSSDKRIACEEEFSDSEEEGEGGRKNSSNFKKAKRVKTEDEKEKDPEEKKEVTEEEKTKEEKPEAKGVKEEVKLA
Chain of Histone deacetylase 3/Nuclear receptor corepressor 2 (HDAC3/NCoR2) (O15379 whole entry, the tested form may be a part): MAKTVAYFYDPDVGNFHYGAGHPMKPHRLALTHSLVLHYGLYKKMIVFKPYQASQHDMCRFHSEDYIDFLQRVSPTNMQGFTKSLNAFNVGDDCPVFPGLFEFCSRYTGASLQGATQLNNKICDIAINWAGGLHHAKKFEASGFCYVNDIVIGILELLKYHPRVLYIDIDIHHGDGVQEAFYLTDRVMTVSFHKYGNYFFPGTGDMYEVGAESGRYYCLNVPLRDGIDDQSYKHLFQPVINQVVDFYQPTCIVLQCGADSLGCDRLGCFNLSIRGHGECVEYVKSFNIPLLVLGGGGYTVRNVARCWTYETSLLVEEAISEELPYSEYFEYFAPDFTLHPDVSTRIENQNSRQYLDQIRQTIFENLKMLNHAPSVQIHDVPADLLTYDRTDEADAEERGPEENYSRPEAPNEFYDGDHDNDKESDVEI
Chain of Histone deacetylase 3/Nuclear receptor corepressor 2 (HDAC3/NCoR2) (Q9Y618 whole entry, further chain, the tested form may be a part): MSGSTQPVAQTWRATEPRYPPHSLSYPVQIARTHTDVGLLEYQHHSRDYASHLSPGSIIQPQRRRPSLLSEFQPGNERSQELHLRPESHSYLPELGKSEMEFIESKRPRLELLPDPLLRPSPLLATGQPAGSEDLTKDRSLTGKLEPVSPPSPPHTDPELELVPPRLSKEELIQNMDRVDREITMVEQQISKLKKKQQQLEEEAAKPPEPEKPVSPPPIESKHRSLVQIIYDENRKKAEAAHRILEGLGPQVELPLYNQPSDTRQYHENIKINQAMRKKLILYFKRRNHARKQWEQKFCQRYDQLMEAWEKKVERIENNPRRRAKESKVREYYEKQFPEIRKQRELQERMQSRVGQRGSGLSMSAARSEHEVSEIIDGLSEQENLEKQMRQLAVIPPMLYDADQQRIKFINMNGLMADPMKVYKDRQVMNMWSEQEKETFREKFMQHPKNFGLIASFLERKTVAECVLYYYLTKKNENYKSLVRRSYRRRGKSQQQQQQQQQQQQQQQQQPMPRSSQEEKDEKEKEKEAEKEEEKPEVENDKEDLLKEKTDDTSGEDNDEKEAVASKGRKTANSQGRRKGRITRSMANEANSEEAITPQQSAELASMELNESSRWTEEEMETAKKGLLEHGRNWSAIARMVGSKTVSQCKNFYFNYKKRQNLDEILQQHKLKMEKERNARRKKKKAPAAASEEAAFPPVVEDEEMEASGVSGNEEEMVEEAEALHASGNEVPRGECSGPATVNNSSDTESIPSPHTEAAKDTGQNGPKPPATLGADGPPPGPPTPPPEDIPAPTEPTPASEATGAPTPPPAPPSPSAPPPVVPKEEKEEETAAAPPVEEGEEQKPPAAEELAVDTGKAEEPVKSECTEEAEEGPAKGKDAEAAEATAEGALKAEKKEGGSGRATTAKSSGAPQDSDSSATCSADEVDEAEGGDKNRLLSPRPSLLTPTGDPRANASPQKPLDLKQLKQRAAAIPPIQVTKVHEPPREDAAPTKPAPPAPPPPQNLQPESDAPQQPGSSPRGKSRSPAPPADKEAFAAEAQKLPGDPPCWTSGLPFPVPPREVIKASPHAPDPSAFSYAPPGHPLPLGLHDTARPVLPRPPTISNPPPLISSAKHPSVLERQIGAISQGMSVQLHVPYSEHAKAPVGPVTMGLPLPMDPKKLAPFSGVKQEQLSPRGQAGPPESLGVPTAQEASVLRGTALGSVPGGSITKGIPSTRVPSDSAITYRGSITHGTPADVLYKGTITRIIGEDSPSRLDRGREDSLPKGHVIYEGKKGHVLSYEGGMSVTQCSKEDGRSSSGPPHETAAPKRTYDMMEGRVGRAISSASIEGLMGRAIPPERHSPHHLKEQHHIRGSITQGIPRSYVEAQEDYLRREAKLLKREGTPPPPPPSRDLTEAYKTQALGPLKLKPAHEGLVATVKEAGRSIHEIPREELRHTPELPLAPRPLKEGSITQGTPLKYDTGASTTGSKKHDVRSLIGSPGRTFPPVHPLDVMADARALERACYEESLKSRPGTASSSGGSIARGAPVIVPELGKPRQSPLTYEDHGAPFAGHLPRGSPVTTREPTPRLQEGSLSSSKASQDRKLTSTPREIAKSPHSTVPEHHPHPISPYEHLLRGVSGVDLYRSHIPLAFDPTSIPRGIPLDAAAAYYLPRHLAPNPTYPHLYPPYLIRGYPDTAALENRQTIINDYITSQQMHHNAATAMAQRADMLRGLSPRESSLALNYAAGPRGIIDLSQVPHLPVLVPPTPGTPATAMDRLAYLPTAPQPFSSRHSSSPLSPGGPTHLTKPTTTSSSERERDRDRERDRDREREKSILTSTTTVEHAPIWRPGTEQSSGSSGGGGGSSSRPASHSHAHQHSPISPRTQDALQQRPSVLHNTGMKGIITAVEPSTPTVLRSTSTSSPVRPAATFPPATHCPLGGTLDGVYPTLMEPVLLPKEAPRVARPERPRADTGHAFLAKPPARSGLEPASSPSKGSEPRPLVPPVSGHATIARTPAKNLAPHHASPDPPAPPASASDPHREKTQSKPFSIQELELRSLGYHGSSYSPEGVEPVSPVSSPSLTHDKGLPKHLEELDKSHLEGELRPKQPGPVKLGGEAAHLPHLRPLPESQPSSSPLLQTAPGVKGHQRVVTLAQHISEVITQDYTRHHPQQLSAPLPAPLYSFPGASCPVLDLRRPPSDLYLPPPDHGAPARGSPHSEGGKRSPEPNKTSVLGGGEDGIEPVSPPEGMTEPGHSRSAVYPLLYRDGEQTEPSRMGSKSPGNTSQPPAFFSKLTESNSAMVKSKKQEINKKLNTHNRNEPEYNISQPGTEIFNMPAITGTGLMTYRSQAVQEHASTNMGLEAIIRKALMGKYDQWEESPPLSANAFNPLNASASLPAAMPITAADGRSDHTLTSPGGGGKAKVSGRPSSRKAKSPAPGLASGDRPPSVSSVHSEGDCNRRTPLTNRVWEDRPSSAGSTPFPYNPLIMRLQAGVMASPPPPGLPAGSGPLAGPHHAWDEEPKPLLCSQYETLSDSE

For `O=C(CCCCCCC(=O)Nc1ccccc1)NO` [VORINOSTAT], the CC50 at 72 h in series [1] stood at 3.59 µM; in series [2], 4.91 µM. In [3], the Papp at 18 h, 50 µM came to 0.23 ×10⁻⁶ cm/s. This compound returned a log distribution coefficient (logD) in [4] of 2.
Take `CCCc1nn(C)c2c(=O)[nH]c(-c3cc(CC4CCN(c5ncc(C(=O)NO)cn5)CC4)ccc3OCC)nc12`: the selectivity ratio in series [5] is below 0.4. For the same compound, the IC50 in series [6] was 0.007 µM; on Histone deacetylase 1, 0.063 µM; at Histone deacetylase 2 it was 0.335 µM; in series [7], 0.051 µM; in [8], 1.25 µM. Moreover, the pKa in series [9] came out at 7.85. Further, the Ratio pIC50 in series [10] worked out at 1.4. The Papp at 18 h, 50 µM in series [3] worked out at 0.41 ×10⁻⁶ cm/s.
Regarding `CCCc1nn(C)c2c(=O)[nH]c(-c3cc(S(=O)(=O)N4CCN(Cc5ccc(/C=C/C(=O)NO)cc5)CC4)ccc3OCC)nc12`, the IC50 in [6] worked out at 0.002 µM; at Histone deacetylase 1, 1.34 µM; on Histone deacetylase 2, 6.97 µM; in series [8], 0.089 µM. In series [11], the Ratio pIC50 was above 1.
As to `CCCc1nn(C)c2c(=O)[nH]c(-c3cc(C4CC(C(=O)NO)C4)ccc3OCC)nc12` (stereo not given), the selectivity ratio in [5] is below 0.4. The IC50 turned out to be 0.017 µM in series [6], 0.554 µM on Histone deacetylase 1, 1.86 µM at Histone deacetylase 2 and 0.13 µM in series [8]. The Ratio pIC50 in series [11] was above 0.6. Further, the Papp at 18 h, 50 µM in series [3] is 1.37 ×10⁻⁶ cm/s.

The values are drawn from ChEMBL document CHEMBL3860059, “Design, Synthesis, and Biological Evaluation of First-in-Class Dual Acting Histone Deacetylases (HDACs) and Phosphodiesterase 5 (PDE5) Inhibitors for the Treatment of Alzheimer's Disease” (J Med Chem, 2016).
